Measurements published in ChEMBL document CHEMBL1152689, “Synthesis, tautomerism, and antimicrobial, anti-HCV, anti-SSPE, antioxidant, and antitumor activities of arylazobenzosuberones” (Bioorg Med Chem, 2009).
≈ marks a conversion by molar mass, not a printed value. Calls of active or inactive are those of the source. No cut-off for these calls is given here.

Assays:
Penicillium italicum [1] = test: Antimicrobial activity against Penicillium italicum at 2.5 ug/mL by agar diffusion method; format: functional; conditions: read-out: IZ
Pseudomonas aeruginosa [2] = test: Antimicrobial activity against Pseudomonas aeruginosa at 1.25 ug/mL by agar diffusion method; format: functional; conditions: read-out: IZ
Aspergillus fumigatus [3] = test: Antimicrobial activity against Aspergillus fumigatus at 1.25 ug/mL by agar diffusion method; format: functional; conditions: read-out: IZ
[4] = tested on: Syncephalastrum racemosum; test: Antimicrobial activity against Syncephalastrum racemosum by agar diffusion method; format: functional
In short: (§1)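 Agar diffusion on plates against bacteria and fungi. MIC taken as the lowest concentration giving no visible growth on the plate.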

Bacillus subtilis [5] = test: Antimicrobial activity against Bacillus subtilis by agar diffusion method; format: functional; in short: as §1
Candida albicans [6] = test: Antimicrobial activity against Candida albicans by agar diffusion method; format: functional; in short: as §1
Escherichia coli [7] = test: Antimicrobial activity against Escherichia coli by agar diffusion method; format: functional; in short: as §1
Staphylococcus aureus [8] = test: Antimicrobial activity against Staphylococcus aureus at 2.5 ug/mL by agar diffusion method; format: functional; conditions: read-out: IZ
Pseudomonas aeruginosa [9] = test: Antimicrobial activity against Pseudomonas aeruginosa at 2.5 ug/mL by agar diffusion method; format: functional; conditions: read-out: IZ
Escherichia coli [10] = test: Antimicrobial activity against Escherichia coli at 2.5 ug/mL by agar diffusion method; format: functional; conditions: read-out: IZ
Escherichia coli [11] = test: Antimicrobial activity against Escherichia coli at 5 ug/mL by agar diffusion method; format: functional; conditions: read-out: IZ
[12] = tested on: Radical scavenging activity; test: Antioxidant activity assessed as DPPH free radical scavenging activity by measuring reduction in DPPH absorbance by ELISA relative to untreated control; format: functional; parameters: concentration or dose not given beside the values
In short: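 Test compounds dissolved in DMSO, ascorbic acid standard in water, both serially diluted. 10 µl sample added to 90 µl of 100 µM DPPH in methanol and kept in the dark at 37 °C for 30 min. Absorbance read at 515 nm. Blank is DMSO plus DPPH. % reduction = (A_B − A_A)/A_B × 100. Run in triplicate.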

Aspergillus fumigatus [13] = test: Antimicrobial activity against Aspergillus fumigatus at 5 ug/mL by agar diffusion method; format: functional; conditions: read-out: IZ
[14] = tested on: Syncephalastrum racemosum; test: Antimicrobial activity against Syncephalastrum racemosum at 5 ug/mL by agar diffusion method; format: functional; conditions: read-out: IZ
Penicillium italicum [15] = test: Antimicrobial activity against Penicillium italicum at 5 ug/mL by agar diffusion method; format: functional; conditions: read-out: IZ
MC-38 = test: Antitumor activity against mouse Colon 38 cells implanted in iv dosed C57BL/6 mouse administered as single dose; format: functional, organism-based
In short: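 Female C57BL/6 mice, 6 weeks old, given about 30 mg Colon 38 tumor tissue s.c. in the flank. Randomized into groups of n = 5 when tumors reached about 300 mm3 (day 1). Compound in 5% glucose given as a single iv tail-vein dose on day 1; controls received 5% glucose. Tumor volume = (length × width²)/2 and body weight tracked.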

Bacillus subtilis [16] = test: Antimicrobial activity against Bacillus subtilis at 2.5 ug/mL by agar diffusion method; format: functional; conditions: read-out: IZ
Staphylococcus aureus [17] = test: Antimicrobial activity against Staphylococcus aureus at 5 ug/mL by agar diffusion method; format: functional; conditions: read-out: IZ
Candida albicans [18] = test: Antimicrobial activity against Candida albicans at 2.5 ug/mL by agar diffusion method; format: functional; conditions: read-out: IZ
Bacillus subtilis [19] = test: Antimicrobial activity against Bacillus subtilis at 1.25 ug/mL by agar diffusion method; format: functional; conditions: read-out: IZ
Penicillium italicum [20] = test: Antimicrobial activity against Penicillium italicum by agar diffusion method; format: functional; in short: as §1
Aspergillus fumigatus [21] = test: Antimicrobial activity against Aspergillus fumigatus by agar diffusion method; format: functional; in short: as §1
Pseudomonas aeruginosa [22] = test: Antimicrobial activity against Pseudomonas aeruginosa at 5 ug/mL by agar diffusion method; format: functional; conditions: read-out: IZ
Escherichia coli [23] = test: Antimicrobial activity against Escherichia coli at 1.25 ug/mL by agar diffusion method; format: functional; conditions: read-out: IZ
Staphylococcus aureus [24] = test: Antimicrobial activity against Staphylococcus aureus at 1.25 ug/mL by agar diffusion method; format: functional; conditions: read-out: IZ
Candida albicans [25] = test: Antimicrobial activity against Candida albicans at 1.25 ug/mL by agar diffusion method; format: functional; conditions: read-out: IZ
Aspergillus fumigatus [26] = test: Antimicrobial activity against Aspergillus fumigatus at 2.5 ug/mL by agar diffusion method; format: functional; conditions: read-out: IZ
Staphylococcus aureus [27] = test: Antimicrobial activity against Staphylococcus aureus by agar diffusion method; format: functional; in short: as §1
[28] = Antioxidant activity assessed as inhibition of peroxynitrite-mediated 3-nitrotyrosine formation by HPLC; format: functional
In short: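 Tyrosine and peroxynitrite, each 100 µM, reacted with compound at 0–300 µM in 100 mM phosphate buffer pH 7.4 at 37 °C for 15 min. Peroxynitrite made from acidified H2O2 plus KNO2, quenched with NaOH, and kept on ice no longer than 30 min before use.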

[29] = tested on: Syncephalastrum racemosum; test: Antimicrobial activity against Syncephalastrum racemosum at 1.25 ug/mL by agar diffusion method; format: functional; conditions: read-out: IZ
[30] = tested on: Syncephalastrum racemosum; test: Antimicrobial activity against Syncephalastrum racemosum at 2.5 ug/mL by agar diffusion method; format: functional; conditions: read-out: IZ
[31] = molecular target: DNA topoisomerase 2-alpha (Mus musculus) (UniProt Q01320); test: Inhibition of topoisomerase 2 from mouse P388 cells assessed as relaxation of pBR322 DNA by agarose gel electrophoresis relative to etoposide; format: cell-based
Sequence of DNA topoisomerase 2-alpha (Mus musculus) (Q01320 whole entry): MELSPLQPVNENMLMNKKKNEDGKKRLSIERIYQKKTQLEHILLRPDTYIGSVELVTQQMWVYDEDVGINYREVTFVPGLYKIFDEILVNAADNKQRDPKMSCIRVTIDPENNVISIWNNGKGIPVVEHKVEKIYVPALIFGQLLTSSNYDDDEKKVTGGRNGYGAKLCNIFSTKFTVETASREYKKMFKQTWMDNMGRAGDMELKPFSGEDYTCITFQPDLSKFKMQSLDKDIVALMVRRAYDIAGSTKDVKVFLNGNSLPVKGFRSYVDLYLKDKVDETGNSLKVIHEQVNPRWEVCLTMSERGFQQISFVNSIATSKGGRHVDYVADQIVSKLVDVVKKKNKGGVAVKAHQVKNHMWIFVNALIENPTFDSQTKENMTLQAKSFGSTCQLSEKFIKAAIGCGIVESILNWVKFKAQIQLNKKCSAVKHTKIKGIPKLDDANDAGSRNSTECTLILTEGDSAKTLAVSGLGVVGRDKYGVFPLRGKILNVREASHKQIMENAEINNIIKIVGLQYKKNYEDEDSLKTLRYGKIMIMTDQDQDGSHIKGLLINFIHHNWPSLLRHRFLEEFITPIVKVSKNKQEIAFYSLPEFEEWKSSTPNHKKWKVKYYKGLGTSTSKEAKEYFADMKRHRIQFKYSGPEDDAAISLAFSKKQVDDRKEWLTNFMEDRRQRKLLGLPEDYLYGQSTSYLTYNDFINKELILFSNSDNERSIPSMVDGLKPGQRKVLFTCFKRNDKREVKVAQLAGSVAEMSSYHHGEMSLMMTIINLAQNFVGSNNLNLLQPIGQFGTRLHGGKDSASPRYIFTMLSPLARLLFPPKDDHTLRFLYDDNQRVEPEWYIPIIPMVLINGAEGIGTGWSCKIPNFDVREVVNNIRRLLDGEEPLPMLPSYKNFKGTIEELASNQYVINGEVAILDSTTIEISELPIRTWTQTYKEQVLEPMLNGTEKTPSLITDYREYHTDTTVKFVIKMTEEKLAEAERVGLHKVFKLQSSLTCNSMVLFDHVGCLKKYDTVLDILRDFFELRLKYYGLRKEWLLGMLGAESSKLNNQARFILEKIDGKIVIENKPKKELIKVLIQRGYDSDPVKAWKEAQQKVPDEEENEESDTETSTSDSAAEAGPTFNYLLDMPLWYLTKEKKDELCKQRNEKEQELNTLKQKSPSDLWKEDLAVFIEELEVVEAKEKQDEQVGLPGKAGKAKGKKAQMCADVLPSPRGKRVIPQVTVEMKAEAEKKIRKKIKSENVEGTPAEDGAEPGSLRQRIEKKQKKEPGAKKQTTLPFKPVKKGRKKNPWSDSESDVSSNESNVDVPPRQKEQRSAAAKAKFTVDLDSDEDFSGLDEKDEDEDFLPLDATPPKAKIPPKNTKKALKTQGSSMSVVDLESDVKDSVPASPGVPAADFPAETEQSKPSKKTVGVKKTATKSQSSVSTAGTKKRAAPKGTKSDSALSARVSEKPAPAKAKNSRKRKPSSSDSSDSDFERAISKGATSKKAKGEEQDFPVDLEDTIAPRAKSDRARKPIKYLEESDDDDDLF
In short: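 Topoisomerase II purified from P388 cells. One unit relaxes 0.125 µg supercoiled pBR322 DNA, incubated with or without inhibitor at 30 °C for 1 h in 50 mM Tris-HCl pH 8.0, 100 mM KCl, 10 mM MgCl2, 0.5 mM DTT, 1 mM ATP and 30 µg/ml BSA. Products run on 0.7% agarose in TBE, stained with ethidium bromide and imaged under UV.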

Bacillus subtilis [32] = test: Antimicrobial activity against Bacillus subtilis at 5 ug/mL by agar diffusion method; format: functional; conditions: read-out: IZ
Measles morbillivirus = test: Antiviral activity against Measles virus infected in intracranially dosed hamster assessed as inhibition of subacute sclerosing panencephalitis; format: functional
In short: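 Hamsters under ether anesthesia injected intracranially, into the subarachnoid space at 2 mm depth, at 5, 10 and 20 mg/kg/day for 10 days. Four animals per group sacrificed on days 1–20. Brains homogenized in PBS and centrifuged, supernatant deproteinized with ethanol, then MIC in brain tissue determined by HPLC and bioassay.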

Penicillium italicum [33] = test: Antimicrobial activity against Penicillium italicum at 1.25 ug/mL by agar diffusion method; format: functional; conditions: read-out: IZ
[34] = molecular target: T1, DNA topoisomerase 1 (Homo sapiens) (UniProt P11387); test: Inhibition of topoisomerase 1 relative to etoposide
T1 sequence (whole entry): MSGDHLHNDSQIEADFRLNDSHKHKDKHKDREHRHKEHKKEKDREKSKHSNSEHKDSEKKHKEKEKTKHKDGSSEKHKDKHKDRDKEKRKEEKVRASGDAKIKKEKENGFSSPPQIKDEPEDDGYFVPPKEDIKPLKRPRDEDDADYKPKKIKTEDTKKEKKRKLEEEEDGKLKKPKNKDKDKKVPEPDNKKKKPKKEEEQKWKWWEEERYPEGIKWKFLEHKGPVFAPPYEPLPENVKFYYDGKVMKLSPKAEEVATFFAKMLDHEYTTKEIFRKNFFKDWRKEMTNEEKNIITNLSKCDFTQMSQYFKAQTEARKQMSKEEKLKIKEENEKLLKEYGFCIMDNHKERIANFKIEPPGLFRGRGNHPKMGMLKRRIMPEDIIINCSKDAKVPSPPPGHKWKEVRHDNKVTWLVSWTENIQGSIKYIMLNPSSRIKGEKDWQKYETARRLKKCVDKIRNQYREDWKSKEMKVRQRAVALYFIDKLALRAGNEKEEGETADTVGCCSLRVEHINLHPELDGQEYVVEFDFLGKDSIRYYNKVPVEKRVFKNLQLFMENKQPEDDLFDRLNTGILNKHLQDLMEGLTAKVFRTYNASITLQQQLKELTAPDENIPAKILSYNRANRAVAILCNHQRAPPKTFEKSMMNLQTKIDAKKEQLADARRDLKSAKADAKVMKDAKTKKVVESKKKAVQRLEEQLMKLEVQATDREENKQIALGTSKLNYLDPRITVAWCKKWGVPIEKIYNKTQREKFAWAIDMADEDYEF

Hepatitis C virus = test: Antiviral activity against HCV by cell based replicon assay; format: functional, Hepacivirus hominis
In short: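 HCV replicon cells plated at 1×10^4 per well. Next day incubated at 37 °C with serially diluted compound in DMEM with 2% FBS and 0.5% DMSO. HCV RNA copy number measured by quantitative RT-PCR on total cellular RNA. Each point is the average of five replicates. Cytotoxicity measured by MTS in parallel.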

Candida albicans [35] = test: Antimicrobial activity against Candida albicans at 5 ug/mL by agar diffusion method; format: functional; conditions: read-out: IZ

## Cc1cccc(N/N=C2\CCCc3ccccc3C2=O)c1
Penicillium italicum [1]
  zone of inhibition at 2.5 µg/mL: 6 mm
Pseudomonas aeruginosa [2]
  zone of inhibition at 1.25 µg/mL: 0 mm
Aspergillus fumigatus [3]
  zone of inhibition at 1.25 µg/mL: 9 mm
[4]
  MIC: 0.313 µg/mL (≈ 1.12 µM)
Bacillus subtilis [5]
  MIC: 0.313 µg/mL (≈ 1.12 µM)
Candida albicans [6]
  MIC: 1.25 µg/mL (≈ 4.49 µM)
Escherichia coli [7]
  MIC: 2.5 µg/mL (≈ 8.98 µM)
Staphylococcus aureus [8]
  zone of inhibition at 2.5 µg/mL: 8 mm
Pseudomonas aeruginosa [9]
  zone of inhibition at 2.5 µg/mL: 0 mm
Escherichia coli [10]
  zone of inhibition at 2.5 µg/mL: 6 mm
Escherichia coli [11]
  zone of inhibition at 5 µg/mL: 12 mm
[12]
  Activity: 83.1%
Aspergillus fumigatus [13]
  zone of inhibition at 5 µg/mL: 22 mm
[14]
  zone of inhibition at 5 µg/mL: 19 mm
Penicillium italicum [15]
  zone of inhibition at 5 µg/mL: 14 mm
MC-38
  Activity: Active
Bacillus subtilis [16]
  zone of inhibition at 2.5 µg/mL: 10 mm
Staphylococcus aureus [17]
  zone of inhibition at 5 µg/mL: 12 mm
Candida albicans [18]
  zone of inhibition at 2.5 µg/mL: 6 mm
Bacillus subtilis [19]
  zone of inhibition at 1.25 µg/mL: 8 mm
Penicillium italicum [20]
  MIC: 1.25 µg/mL (≈ 4.49 µM)
Aspergillus fumigatus [21]
  MIC: 0.313 µg/mL (≈ 1.12 µM)
Pseudomonas aeruginosa [22]
  zone of inhibition at 5 µg/mL: 0 mm
Escherichia coli [23]
  zone of inhibition at 1.25 µg/mL: 0 mm
Staphylococcus aureus [24]
  zone of inhibition at 1.25 µg/mL: 5 mm
Candida albicans [25]
  zone of inhibition at 1.25 µg/mL: 2 mm
Aspergillus fumigatus [26]
  zone of inhibition at 2.5 µg/mL: 14 mm
Staphylococcus aureus [27]
  MIC: 0.625 µg/mL (≈ 2.25 µM)
[28]
  IC50: 55.1 µM
[29]
  zone of inhibition at 1.25 µg/mL: 8 mm
[30]
  zone of inhibition at 2.5 µg/mL: 12 mm
[31]
  Ratio: 4.66
Bacillus subtilis [32]
  zone of inhibition at 5 µg/mL: 15 mm
Measles morbillivirus
  MIC: 6.01 µg/mL (≈ 21.6 µM)
Penicillium italicum [33]
  zone of inhibition at 1.25 µg/mL: 3 mm
[34]
  Ratio: 4.46
Hepatitis C virus
  MIC: 1.02 µg/mL (≈ 3.67 µM)
Candida albicans [35]
  zone of inhibition at 5 µg/mL: 9 mm
